Paper PMC3080470 (Biopharmaceutics & drug disposition, 2011)
Like-named read-outs stand apart in the source and are kept apart here. Marks after values point to notes of the source that are not given here. Numbered stars: 1 amine (or outer) side, 2 acyl side, 3 side chain; on linkers, the order of the positions; unused ones are H or OH. Bridge positions count the residues as written; N and C are the ends. Square brackets hold non-standard residues; d marks the D form. Peptide text beside a SMILES is read from it. * marks the point of attachment. hTyr(3S-OH,4S-OH,3'-OSO3H) = N[C@H](C(=O)O)[C@H](O)[C@@H](O)c1ccc(O)c(OS(=O)(=O)O)c1; Orn(4R-OH,5R-OH) = O=C([C@H](C[C@@H](O)[C@@H](O)N[*:3])N[*:1])[*:2]; Pro(3S-OH,4S-Me) = C[C@H]1CN[C@H](C(=O)O)[C@H]1O; X1 = CCCCCOc1ccc(-c2cc(-c3ccc(C(=O)*)cc3)no2)cc1; Gln(3R-OH) = NC(=O)C[C@@H](O)[C@H](N)C(=O)O; Hyp = O=C(O)[C@@H]1C[C@@H](O)CN1

Assays:
[1] = system: sandwich-cultured human hepatocytes; conditions: cited from earlier work
[2] = cited from earlier work
[3] = cited from earlier work; remark: listed apart in the source
[4] = Micafungin serum fraction unbound by equilibrium dialysis; assay type: in vitro ADME; conditions: human, pH 7.4
Procedure, shortened: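 Serum from neonates (23–40 wk gestation, postnatal 1–52 days, 0.6–3.5 kg; n=6) or adults (n=6) spiked with 10 μM test compound. Dialysed against an equal volume of 100 mM sodium phosphate, pH 7.4, for 4.5 hr at 37°C with 100 rpm shaking. Both sides quantified by HPLC-fluorescence (ex 273/em 464 nm) with diclofenac internal standard and matrix-matched calibration. fu = buffer/serum concentration.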

[5] = adult; well-stirred model, fu 0.004, QH 21 ml/min/kg; ref Yanni et al. [8]; cited from earlier work
[6] = human adult, ref Yanni et al. [8]

Row | Compound | Intrinsic Biliary Cl ([1]; adult, sandwich-cultured human hepatocytes, B-CLEAR, ref Yanni et al. [8]) | Intrinsic Accumulation Cl ([1]; adult, sandwich-cultured human hepatocytes, ref Yanni et al. [8]) | In vitro intrinsic accumulation Cl ([1]; sandwich-cultured human hepatocytes from adult liver donors, no albumin) | plasma protein binding ([2]; in humans and animals) | binding to plasma proteins ([2]; stated in abstract, no reference given) | Observed Biliary Cl [3, 6] | Observed Plasma Cl [3, 6] | Observed Plasma Cl ([3]; human neonate, ref Heresi et al. [5]) | share of plasma clearance that occurs via biliary elimination of the parent drug ([3]; pharmacokinetic studies with 14C-micafungin) | fraction unbound at 4.5 hr, 10 μM ([4]; serum from adults) | fraction unbound at 4.5 hr, 10 μM ([4]; serum from neonates) | Calculated Biliary Cl [5] | Calculated Plasma Cl [5] | unbound fraction in blood [2] | clearance in neonates (< 3 months) compared to older children (2-11y) ([3]; human)
1 | CCCCCOc1ccc(-c2cc(-c3ccc(C(=O)N[C@H]4C[C@@H](O)[C@@H](O)NC(=O)[C@@H]5[C@@H](O)[C@@H](C)CN5C(=O)[C@H]([C@H](O)CC(N)=O)NC(=O)[C@H]([C@H](O)[C@@H](O)c5ccc(O)c(OS(=O)(=O)O)c5)NC(=O)[C@@H]5C[C@@H](O)CN5C(=O)[C@H]([C@@H](C)O)NC4=O)cc3)no2)cc1 [Micafungin] (X1-[Orn(4R-OH,5R-OH)]T[Hyp][hTyr(3S-OH,4S-OH,3'-OSO3H)][Gln(3R-OH)][Pro(3S-OH,4S-Me)]; lactam 1-C) | 14 ± 9 µL/min/mg | 24 ± 2 µL/min/mg | 23.5 ± 1.6 µL/min/mg | > 99% | > 99.5% | 0.160 mL/min/kg | 0.229 mL/min/kg | 0.622 ^# ml/min/kg | approximately 90% | 0.004 | 0.033 | 0.101 ± 0.062 mL/min/kg | 0.175 ± 0.012 mL/min/kg | – | –
2 | Caspofungin | – | – | – | – | – | – | – | – | – | – | – | – | – | about 3.5% | significantly lower
